Source: ChEMBL document CHEMBL1128739, “Structure-activity relationships in the 8-amino-6,7,8,9-tetrahydro-3H-benz[e]indole ring system. 2. Effects of 8-amino nitrogen substitution on serotonin receptor binding and pharmacology” (J Med Chem, 1995)
pKi: −log10 of the molar value. Values belong to the compound of their own block, whether it stands above or below them. Active and inactive are the calls of the source. The rule behind the calls is not given here.

Columns and labels:
Rattus norvegicus [1] = assay: The compound was tested in vivo for biochemical effect against the changes in different brain area levels of 5-HTP in reserpinized rat hemispheres (mainly cortex)at does 50 uM/kg; Partial effect; assay type: functional, organism-based
Rattus norvegicus [2] = assay: The compound was tested in vivo for biochemical effect against the changes in different brain area levels of DOPA in reserpinized rat hemispheres (mainly cortex)at does 50 uM/kg; Inactive; assay type: functional, organism-based
D(2) dopamine receptor [3] = target: T1, D(2) dopamine receptor (Rattus norvegicus, UniProt P61169); assay: In vitro binding affinity against cloned mammalian Dopamine receptor D2 expressed in CHO cells using [3H]U-86170 as radioligand; assay type: cell-based; details: for pKi: read-out: Ki
Outline: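 Membranes from CHO cells (20-60 μg protein) in 20 mM HEPES, 10 mM MgSO4, pH 7.4. Nonspecific binding defined with excess haloperidol. 11 concentrations, each in duplicate. Incubated 1 h at room temperature, then filtered and counted. IC50 from a one-site competition fit, converted to Ki by Cheng-Prusoff.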

Rattus norvegicus [4] = assay: The compound was tested in vivo for biochemical effect against the changes in different brain area levels of 5-HTP in reserpinized rat limbic system at dose 50 uM/kg; Partial effect; assay type: functional, organism-based
Rattus norvegicus [5] = assay: The compound was tested in vivo for biochemical effect against the changes in different brain area levels of DOPA in reserpinized rat corpus striatum at does 50 uM/kg; Inactive; assay type: functional, organism-based
Rattus norvegicus [6] = assay: The compound was tested in vivo for biochemical effect against the changes in different brain area levels of 5-HTP in reserpinized rat corpus striatum at does 50 uM/kg; Partial effect; assay type: functional, organism-based
Rattus norvegicus [7] = assay: The compound was tested in vivo for biochemical effect against the changes in different brain area levels of DOPA in reserpinized rat limbic system; Inactive; assay type: functional, organism-based
[8] = target: 5-hydroxytryptamine receptor 1D (Homo sapiens, UniProt P28221); assay: In vitro binding affinity against cloned mammalian 5-hydroxytryptamine 1D receptor alpha expressed in CHO cells, by using [3H]5-HT as radioligand; assay type: cell-based
Outline: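 Competition binding on CHO-cell membranes (20-60 μg protein) in 50 mM Tris, 5 mM MgCl2, 0.1% ascorbic acid, pH 7.4. Nonspecific binding defined with excess serotonin. 11 drug concentrations, each in duplicate. Incubated 1 h at room temperature, protected from light, then filtered and scintillation counted. IC50 taken from a one-site fit; Ki by Cheng-Prusoff.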

Rattus norvegicus [9] = assay: The compound was tested in vivo for biochemical effect against the changes in different brain area levels of DOPA in reserpinized rat corpus striatum; assay type: functional
Outline: (§1)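 Male Sprague-Dawley rats (200-300 g) pretreated with reserpine 5 mg/kg sc 18 h before. Injection volume 5 mL/kg, test solutions at neutral pH. DOPA and 5-HTP in limbic system, striatum and hemispheres measured by HPLC with electrochemical detection. Dose-response curves from four to six dose levels (n = 4) per brain area.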

[10] = target: T2, 5-hydroxytryptamine receptor 1B (Homo sapiens, UniProt P28222); assay: The compound was tested in vitro for binding affinity against cloned mammalian 5-hydroxytryptamine 1D receptor beta expressed in CHO cells, by using [3H]5-HT as radioligand; assay type: cell-based; parameters: concentration or dose not given beside the values; details: concentration not given here
Outline: (§2)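 Membranes from CHO cells stably expressing the cloned receptor, made by mechanical disruption in ice-cold Tris/EDTA/EGTA pH 7.4 and differential centrifugation. [3H]serotonin at 1.7 nM in 50 mM Tris, 5 mM MgCl2, 0.1% ascorbic acid, pH 7.4. 11 drug concentrations in duplicate, 1 h at room temperature protected from light, then filtration. Excess serotonin defines nonspecific binding. One-site IC50 fit, Ki by Cheng-Prusoff.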

Rattus norvegicus [11] = assay: The compound was tested in vivo for biochemical effect against the changes in different brain area levels of DOPA in reserpinized rat hemispheres (mainly cortex); inactive at dose 50 uM/kg; Inactive; assay type: functional, organism-based
[12] = target: D(3) dopamine receptor (Rattus norvegicus) (UniProt P19020); assay: The compound was tested in vitro for binding affinity against cloned mammalian Dopamine receptor D3 expressed in CHO cells by, using [3H]spiperone as radioligand; inactive at 10E-6 M; assay type: cell-based
Rattus norvegicus [13] = assay: The compound was tested in vivo for biochemical effect against the changes in different brain area levels of DOPA in reserpinized rat limbic system; assay type: functional
Outline: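 Rats (male Sprague-Dawley, 200-300 g) received reserpine 5 mg/kg sc 18 h before. Injections 5 mL/kg at neutral pH. DOPA accumulation measured by HPLC with electrochemical detection as an index of DA or NE synthesis rate. Four to six dose levels, n = 4. ED50 from a sigmoidal fit.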

Rattus norvegicus [14] = assay: In vivo changes in different brain area levels of 5-HTP in reserpinized rat corpus striatum.; assay type: functional
Outline: (§3)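 Male Sprague-Dawley rats (200-300 g) pretreated with reserpine 5 mg/kg sc 18 h before. Injection volume 5 mL/kg at neutral pH. Brain-region 5-HTP measured by HPLC with electrochemical detection. Dose-response curves used four to six doses, n = 4.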

Rattus norvegicus [15] = assay: In vivo for biochemical effect against brain area levels of 5-HTP in reserpinized rat hemispheres (mainly cortex).; assay type: functional; outline: as §1
D(2) dopamine receptor [16] = target: T1, D(2) dopamine receptor; assay: Binding affinity rat Dopamine receptor D2 expressed in CHO-K1 cells by [3H]U-86170 displacement.; assay type: cell-based
Rattus norvegicus [17] = assay: In vivo changes in different brain area levels of 5-HTP in reserpinized rat limbic system.; assay type: functional; outline: as §3
D(3) dopamine receptor = D(3) dopamine receptor (Rattus norvegicus, UniProt P19020); assay: In vitro binding affinity against cloned mammalian Dopamine receptor D3 expressed in CHO cells by, using [3H]-spiperone as radioligand; assay type: cell-based; details: for pKi: read-out: Ki
Rattus norvegicus [18] = assay: The compound was tested in vivo for biochemical effect against the changes in different brain area levels of DOPA in reserpinized rat hemispheres (mainly cortex)at does 25 uM/kg; Inactive; assay type: functional, organism-based
Rattus norvegicus [19] = assay: The compound was tested in vivo for biochemical effect against the changes in different brain area levels of DOPA in reserpinized rat limbic system at dose 25 uM/kg; Inactive; assay type: functional, organism-based
Rattus norvegicus [20] = assay: The compound was tested in vivo for biochemical effect against the changes in different brain area levels of 5-HTP in reserpinized rat limbic system at dose 25 uM/kg; Inactive; assay type: functional, organism-based
[21] = target: T2, 5-hydroxytryptamine receptor 1B; assay: In vitro binding affinity against cloned mammalian 5-hydroxytryptamine 1D receptor beta expressed in CHO cells, by using [3H]5-HT as radioligand; assay type: cell-based; outline: as §2
Rattus norvegicus [22] = assay: The compound was tested in vivo for biochemical effect against the changes in different brain area levels of 5-HTP in reserpinized rat hemispheres (mainly cortex)at dose 25 uM/kg; Inactive; assay type: functional, organism-based
Rattus norvegicus [23] = assay: The compound was tested in vivo for biochemical effect against the changes in different brain area levels of DOPA in reserpinized rat corpus striatum at dose 25 uM/kg; Inactive; assay type: functional, organism-based
Rattus norvegicus [24] = assay: The compound was tested in vivo for biochemical effect against the changes in different brain area levels of 5-HTP in reserpinized rat corpus striatum at dose 25 uM/kg; Inactive; assay type: functional, organism-based
Rattus norvegicus [25] = assay: The compound was tested in vivo for biochemical effect against the changes in different brain area levels of DOPA in reserpinized rat corpus striatum at dose 50 uM/kg; Inactive; assay type: functional, organism-based; outline: as §1
Rattus norvegicus [26] = assay: The compound was tested in vivo for biochemical effect against the changes in different brain area levels of DOPA in reserpinized rat limbic system at dose 50 uM/kg; Inactive; assay type: functional, organism-based
Rattus norvegicus [27] = assay: The compound was tested in vivo for biochemical effect against the changes in different brain area levels of DOPA in reserpinized rat hemispheres (mainly cortex)at dose 50 uM/kg; Inactive; assay type: functional, organism-based
Rattus norvegicus [28] = assay: The compound was tested in vivo for biochemical effect against the changes in different brain area levels of DOPA in reserpinized rat hemispheres (mainly cortex); inactive at the highest dose tested (3.1); assay type: functional, organism-based; outline: as §1
Rattus norvegicus [29] = assay: The compound was tested in vivo for biochemical effect against the changes in different brain area levels of DOPA in reserpinized rat limbic system at dose 12.5 uM/kg; Partial effect; assay type: functional, organism-based
Rattus norvegicus [30] = assay: The compound was tested in vivo for biochemical effect against the changes in different brain area levels of DOPA in reserpinized rat hemispheres (mainly cortex)at dose 12.5 uM/kg; Partial effect; assay type: functional, organism-based
Rattus norvegicus [31] = assay: The compound was tested in vivo for biochemical effect against the changes in different brain area levels of DOPA in reserpinized rat corpus striatum at dose 12.5 uM/kg; Partial effect; assay type: functional, organism-based; outline: as §1

T2 sequence (P28222 whole entry): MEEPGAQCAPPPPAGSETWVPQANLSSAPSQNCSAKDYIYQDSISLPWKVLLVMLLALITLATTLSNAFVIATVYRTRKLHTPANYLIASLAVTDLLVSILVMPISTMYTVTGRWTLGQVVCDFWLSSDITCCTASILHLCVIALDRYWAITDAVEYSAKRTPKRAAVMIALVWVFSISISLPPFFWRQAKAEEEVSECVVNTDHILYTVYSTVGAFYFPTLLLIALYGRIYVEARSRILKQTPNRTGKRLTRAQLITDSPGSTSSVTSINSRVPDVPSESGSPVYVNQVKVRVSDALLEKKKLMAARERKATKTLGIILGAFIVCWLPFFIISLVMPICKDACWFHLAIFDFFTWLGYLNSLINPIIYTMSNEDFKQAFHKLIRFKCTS
5-hydroxytryptamine receptor 1D, sequence (P28221 whole entry): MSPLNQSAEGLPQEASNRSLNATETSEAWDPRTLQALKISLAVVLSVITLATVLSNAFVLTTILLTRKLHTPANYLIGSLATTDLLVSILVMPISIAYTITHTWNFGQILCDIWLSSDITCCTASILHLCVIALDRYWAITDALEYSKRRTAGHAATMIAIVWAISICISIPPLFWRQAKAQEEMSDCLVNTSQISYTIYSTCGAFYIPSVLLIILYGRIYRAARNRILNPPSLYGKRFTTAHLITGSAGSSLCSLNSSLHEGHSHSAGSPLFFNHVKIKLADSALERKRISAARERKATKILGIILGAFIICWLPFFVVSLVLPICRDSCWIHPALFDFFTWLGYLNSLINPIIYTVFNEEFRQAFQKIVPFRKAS
T1 sequence (P61169 whole entry): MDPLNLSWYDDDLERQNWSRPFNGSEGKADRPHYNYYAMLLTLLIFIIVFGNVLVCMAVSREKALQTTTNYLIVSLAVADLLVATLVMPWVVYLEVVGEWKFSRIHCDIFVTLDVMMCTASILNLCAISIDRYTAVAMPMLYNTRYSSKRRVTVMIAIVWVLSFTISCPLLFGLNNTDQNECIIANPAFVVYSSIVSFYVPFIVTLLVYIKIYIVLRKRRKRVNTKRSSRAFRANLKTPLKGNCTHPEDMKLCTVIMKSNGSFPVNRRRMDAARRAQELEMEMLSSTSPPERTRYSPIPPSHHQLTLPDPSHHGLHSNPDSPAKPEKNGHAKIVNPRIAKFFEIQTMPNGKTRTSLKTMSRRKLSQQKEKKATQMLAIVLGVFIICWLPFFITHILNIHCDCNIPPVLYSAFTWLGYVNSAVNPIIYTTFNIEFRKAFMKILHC
D(3) dopamine receptor, sequence (P19020 whole entry): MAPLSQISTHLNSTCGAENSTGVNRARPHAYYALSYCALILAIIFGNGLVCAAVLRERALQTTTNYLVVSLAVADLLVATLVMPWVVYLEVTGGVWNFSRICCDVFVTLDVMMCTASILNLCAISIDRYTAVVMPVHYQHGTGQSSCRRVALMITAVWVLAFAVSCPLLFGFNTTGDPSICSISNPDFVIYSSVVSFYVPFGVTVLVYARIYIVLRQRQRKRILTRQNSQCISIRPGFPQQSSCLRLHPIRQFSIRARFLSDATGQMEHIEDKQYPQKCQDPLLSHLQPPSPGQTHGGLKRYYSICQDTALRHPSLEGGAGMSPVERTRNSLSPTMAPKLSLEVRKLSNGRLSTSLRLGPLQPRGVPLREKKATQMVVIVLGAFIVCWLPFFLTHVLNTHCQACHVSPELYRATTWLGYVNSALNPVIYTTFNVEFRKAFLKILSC
D(3) dopamine receptor (Rattus norvegicus), sequence (P19020 whole entry): as above

Ki (D(2) dopamine receptor [3]; cho): Not Active
SMILES: CCCN(CCC)CC1CCc2ccc3[nH]cc(C=O)c3c2C1 (stereo unspecified)
ED50 (Rattus norvegicus [1]): Weak activity | ED50 (Rattus norvegicus [2]): inactive | ED50 (Rattus norvegicus [4]): Weak activity | ED50 (Rattus norvegicus [5]): inactive | ED50 (Rattus norvegicus [6]): Weak activity | ED50 (Rattus norvegicus [7]): inactive

pKi [8]: 7.11 | inhibition [10]: < 45% | inhibition [12]: < 45% | pKi (D(2) dopamine receptor [16]): 7.03
SMILES: c1cc2c3c(ccc2[nH]1)CCC(N1CCCC1)C3 (stereo unspecified)
ED50 (Rattus norvegicus [9]): 3.26 µmol/kg | ED50 (Rattus norvegicus [11]): inactive | ED50 (Rattus norvegicus [13]): 1.57 µmol/kg | ED50 (Rattus norvegicus [14]): 0.066 µmol/kg | ED50 (Rattus norvegicus [15]): 0.051 µmol/kg | ED50 (Rattus norvegicus [17]): 0.092 µmol/kg

pKi [8]: 6.60 | pKi (D(3) dopamine receptor): 5.90 | pKi (D(2) dopamine receptor [3]): 6.07 | pKi [21]: 5.79
SMILES: CCCN(CCCCN1C(=O)CC(C)(C)CC1=O)[C@H]1CCc2ccc3[nH]cc(C=O)c3c2C1
ED50 (Rattus norvegicus [18]): inactive | ED50 (Rattus norvegicus [19]): inactive | ED50 (Rattus norvegicus [20]): inactive | ED50 (Rattus norvegicus [22]): inactive | ED50 (Rattus norvegicus [23]): inactive | ED50 (Rattus norvegicus [24]): inactive

pKi [8]: 8.29 | pKi (D(3) dopamine receptor): 6.80 | pKi (D(2) dopamine receptor [3]): 7.55 | pKi [21]: 6.73
SMILES: CCCN(CCCOc1cccc(Cl)c1)C1CCc2ccc3[nH]cc(C=O)c3c2C1 (stereo unspecified)
ED50 (Rattus norvegicus [25]): inactive | ED50 (Rattus norvegicus [26]): inactive | ED50 (Rattus norvegicus [14]): 4.01 µmol/kg | ED50 (Rattus norvegicus [27]): inactive | ED50 (Rattus norvegicus [15]): 5.12 µmol/kg | ED50 (Rattus norvegicus [17]): 4.79 µmol/kg

SMILES: CCCN(CCC)[C@@H]1CCc2ccc3[nH]ccc3c2C1
ED50 (Rattus norvegicus [28]): inactive

Ki (D(3) dopamine receptor; cho): Not Active | pKi (D(2) dopamine receptor [3]): < 6.00
SMILES: O=Cc1c[nH]c2ccc3c(c12)CC(N1CCCC1)CC3 (stereo unspecified)
ED50 (Rattus norvegicus [29]): Weak activity | ED50 (Rattus norvegicus [30]): Weak activity | ED50 (Rattus norvegicus [31]): Weak activity | ED50 (Rattus norvegicus [14]): 0.58 µmol/kg | ED50 (Rattus norvegicus [15]): 0.86 µmol/kg | ED50 (Rattus norvegicus [17]): 0.58 µmol/kg
